Published values of several laboratories.
Compare with care: the assays were run in different laboratories.

Structure (SMILES)	tested on	test	test system	conditions	measurement	value
COc1ccc2c(c1)CN(C(=O)CCN1CCC(Cc3ccccc3)CC1)CC[S@@+]2[O-]	–	–	male human, plasma	intravenous, 0.01 mg/kg, healthy volunteers	AUC(0-t)	45.2 ng·h/mL
CNC(=O)c1cc(Oc2ccc(NC(=O)Nc3ccc(Cl)c(C(F)(F)F)c3)cc2)ccn1	WISH	cell growth or viability, MTT	–	3.125 µM, 24 h	viability	86.2%
COc1ccc(F)cc1C(=O)NCc1ccc(-c2nn([C@@H](C)C(F)(F)F)c(N)c2C(N)=O)cc1	–	–	male human, plasma	oral, 200 mg, single dose	AUC(0-inf)	105000 ng·h/mL
CC(C)C[C@H](NC(=O)[C@H](Cc1ccccc1)NC(=O)c1cnccn1)B(O)O	CHP-212	cell growth or viability, SRB	–	4.572 nM	viability	102%
O=C(COc1ccc(Cl)cc1)NC12CC(c3nnc([C@H]4C[C@@H](OC(F)(F)F)C4)o3)(C1)C2	–	–	human, plasma	oral, 260 mg, multiple doses, once daily, steady state, healthy volunteers	AUC	296 µM·h
O=C(O)COc1cccc(-c2nc(Nc3ccc4[nH]ncc4c3)c3ccccc3n2)c1	Organic anion transporter 3 (SLC22A8, Homo sapiens, UniProt Q8TCC7)	transporter uptake, inhibitor, radiometric	–	–	IC50	15.9 µM
CC(=O)N(C)[C@H]1CCN(C(=O)c2cnc3c(c2)C[C@](C)(c2ccc(F)cc2)N3)C1	–	–	male human, plasma	oral, 30 mg, multiple doses, once daily, steady state	AUC(0-t)	3.63 µM·h
CC(=O)O[C@H]1C(=O)[C@@]2(C)[C@H]([C@H](OC(=O)c3ccccc3)[C@]3(O)C[C@H](OC(=O)[C@H](O)[C@@H](NC(=O)c4ccccc4)c4ccccc4)C(C)=C1C3(C)C)[C@]1(OC(C)=O)CO[C@@H]1C[C@@H]2O	CHP-212	cell growth or viability, SRB	–	1.524 nM	viability	89.8%
CC(C)n1c(C2CCNCC2)nc2c([N+](=O)[O-])c(Br)c(Br)cc21	–	–	human, plasma	oral, 100 mg, patients	AUC(0-t)	952 ng·h/mL
NCc1cc2c(cc1F)C(=O)N(C1CCC(=O)NC1=O)C2 (stereo not shown)	–	–	male cynomolgus monkey, plasma	oral, 0.3 mg/kg, 2 h	concentration	1.07 ng/mL
